CHO parental Ca: counter-screen: ATP calcium response change in parental CHO cells; inhibition, % at 5.6 µM; parental CHO-K1, ATP-induced calcium, Fluo-8 fluorescence; hit rate 0.63% among 330,000;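 active = inhibition above that plate's mean sample inhibition plus 3 SD, cut at about 26% in these data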;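 also: 0% = ATP-challenged DMSO wells and 100% = DMSO wells without ATP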
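Assay system: untransfected parental CHO cell line. Also added: ATP agonist challenge. Dosing: one dose, 5.6 µM nominal. Measured by: Fluo-8 fluorescence. Read-out: % inhibition. Benchmarks: ATP wells versus no-ATP DMSO wells. Repeats: no replicates.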
OXTR ag: agonists of human oxytocin receptor; hit rate 0.32% among 320,000; CHO-OTR cells, Fluo-8 calcium fluorescence; normalized: DMSO 0%, oxytocin 100%; activation, % at 3 µM;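 active = activation above the mean of all tested compounds plus 3 SD, cutoff set per screening run, cut at about 20% in these data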;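 also: peak over basal fluorescence ratio from a 100 s FLIPR kinetic read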
V1R ag counter: activates human V1a receptor in oxytocin agonist counter-screen | activation, % at 3 µM | P37288 | CHO-V1R cells, Fluo-8 calcium fluorescence, agonist mode; 0% DMSO, 100% 3 nM vasopressin | AID 2797 | hit rate 0.25% among 320,000;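 active = activation above the mean activation of all tested compounds plus 3 SD, per screening run, cut at about 20% in these data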;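 also: signal is peak over basal fluorescence ratio across a 100 second FLIPR read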
OXTR potentiator: potentiators of human oxytocin receptor | P30559 | CHO-OTR cells, Fluo-8 calcium fluorescence, potentiator mode; 0% = oxytocin EC15, 100% = EC100 | activation, % at 3 µM | hit rate 0.061% among 320,000;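 active = activation above that plate's cutoff, the mean activation of tested compounds plus 3 SD, cut at about 6.6% in these data, passing the limit was not always enough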;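 also: 100% uses oxytocin at 75 nM as the full agonist control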
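assay system = CHO-OTR cells, human receptor | schedule = compound 6 min at room temperature before oxytocin, 100 s read | detection = Fluo-8 intracellular calcium fluorescence, ex 470-495, em 515-575 nm | evaluation = normalized max/min fluorescence ratio, % activation | control set = EC15 oxytocin alone as 0%, 75 nM oxytocin (EC100) as 100%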
OX1R antag-1: OX1R (human) antagonism | OX1R-expressing cells, FRET antagonist read-out | O43613 | inhibition, % at 6.6 µM | AID 485270 | hit rate 1.8% among 330,000; in the data active = inhibition mostly above about 38%, no sharp cut-off; inactive = mostly below about 40%;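 also: 0% = agonist challenge alone and 100% = reference antagonist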
Target sequence (O43613 whole entry, looked up): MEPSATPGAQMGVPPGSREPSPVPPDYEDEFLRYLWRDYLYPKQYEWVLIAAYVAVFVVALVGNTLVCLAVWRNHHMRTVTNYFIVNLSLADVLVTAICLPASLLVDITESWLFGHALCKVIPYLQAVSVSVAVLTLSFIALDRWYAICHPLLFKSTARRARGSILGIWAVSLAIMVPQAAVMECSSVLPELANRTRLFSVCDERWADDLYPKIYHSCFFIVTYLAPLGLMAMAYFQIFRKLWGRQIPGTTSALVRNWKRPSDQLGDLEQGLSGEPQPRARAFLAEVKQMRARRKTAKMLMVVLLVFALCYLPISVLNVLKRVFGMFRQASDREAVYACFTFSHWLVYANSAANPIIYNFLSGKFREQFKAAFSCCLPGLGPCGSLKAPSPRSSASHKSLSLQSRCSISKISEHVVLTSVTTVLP
OX1R antag-2: blocks the human orexin 1 receptor | O43613 | inhibition, % at 5 µM | AID 434989 | hit rate 0.43% among 330,000 | CHO/OX1R cells, Fluo-8 calcium fluorescence, orexin A;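 active = inhibition above its plate's threshold, mean inhibition of all tested compounds on the plate plus 3 SD, cut at about 37% in these data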;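 also: 0% = orexin A challenge wells and 100% = SB-334867-A antagonist wells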
OX1R Fluo8 conf: confirmation of human orexin 1 receptor antagonists; inhibition, % at 5 µM; hit rate 38% among 1,100; AID 492963; shares compounds with OX1R antag-2; CHO/OX1R cells, orexin A calcium Fluo-8 fluorescence; in the data active = inhibition above about 29%;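 also: 0% = agonist challenge alone and 100% = reference antagonist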
CHO Ca counter: counter-screen for OX1R antagonists: effect in parental CHO cells. AID 492965. hit rate 9.3% among 1,100. inhibition, % at 5.6 µM. shares compounds with OX1R antag-2. parental CHO-K1, ATP-induced calcium, Fluo-8 fluorescence;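 active = inhibition above a per-plate limit, the mean inhibition of that plate's test compounds plus 3 SD, cut at about 25% in these data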;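 also: 0% = ATP challenge with DMSO and 100% = DMSO without ATP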
OX1R HTRF confirm: OX1R (human) antagonism, HTRF confirmed; shares compounds with OX1R antag-1; OX1R-expressing cells, HTRF antagonist assay; inhibition, % at 6.6 µM; hit rate 49% among 1,800; in the data active = inhibition above about 55%;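 also: CHO cells expressing OX1R stimulated with orexin A at about EC80; 0% = agonist challenge alone and 100% = reference antagonist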
CHO-K1 HTRF cnt: counter-screen for OX1R antagonists: effect in parental CHO-K1 cells; hit rate 48% among 1,800; HTRF counterscreen; inhibition, % at 6.6 µM; shares compounds with OX1R antag-1; in the data active = inhibition above about 17%;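 also: 0% = agonist challenge with vehicle and 100% = vehicle alone without agonist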
* = called active by the depositor; / = not tested or not shown. This is a sample that favours compounds with a hit; in the whole collection about 2.7% have one here.

SMILES	CHO parental Ca	OXTR ag	V1R ag counter	OXTR potentiator	OX1R antag-1	OX1R antag-2	OX1R Fluo8 conf	CHO Ca counter	OX1R HTRF confirm	CHO-K1 HTRF cnt
CCC(C)(C)NC(=O)CN(C(=O)c1csnn1)c1ccccc1-c1ccccc1	-23.6	0.1	1.4	-3.3	86.9*	71.8*	32.4*	11.4	83.7*	3.8
OC(CN1c2ccccc2Sc2ccccc21)Cn1nnc2ccccc21 (configuration not stated)	-20.4	3.0	0.4	-13.0	62.8*	42.2	30.9*	-12.8	51.9	1.1
Cc1ccc(S(=O)(=O)N2[C@@H](c3ccccc3)C(C(=O)O)=CC[C@H]2c2ccc(C(C)C)cc2)cc1	-18.3	0.0	1.3	-18.0	36.5	-16.2	/	/	/	/
COC(=O)Cn1c(=O)c2c(nc3n2CC(C)CN3Cc2ccccc2)n(C)c1=O (configuration not stated)	-4.8	-1.3	0.3	-18.2	16.5	30.6	-6.1	-5.6	/	/
Cc1nc2ccc(NC(=O)c3oc4ccc(F)cc4c3C)cc2s1	-9.0	-0.5	-0.2	-3.5	100.3*	72.3*	58.8*	-10.7	92.6*	12.7
C/C(=N/NC(=O)CNC(=O)c1ccccn1)c1ccc([N+](=O)[O-])cc1	-18.1	-0.2	0.9	-3.7	27.5	-28.1	/	/	/	/
c1ccc(Nc2nc(NCc3ccco3)c3ccccc3n2)cc1	18.4	4.5	3.6	-14.8	16.4	31.1	15.2	15.5	/	/
Cn1cnnc1SCC(=O)Nc1nc(-c2ccccc2)cs1	-11.0	0.7	0.4	0.7	45.4	42.3*	31.7*	1.7	/	/
Cc1cccc(NC(=O)c2ccc(F)c(S(=O)(=O)NCc3ccco3)c2)c1	-20.8	-0.1	1.5	-6.7	85.5*	58.1*	43.6*	-15.4	74.7*	2.8
CC(=O)Cc1nsc(NC(=O)c2ccc(-c3ccccc3Cl)o2)n1	-26.1	-1.5	1.4	-5.4	80.5*	61.2*	2.8	7.7	40.4	7.0
Cc1nn(-c2ccccc2)c(C)c1/C=N/NC(=O)c1cc(-c2ccccc2)n[nH]1	-23.1	-1.5	0.6	-12.4	97.8*	87.4*	63.7*	-5.3	80.8*	-18.8
CCS(=O)(=O)N1CCC(C(=O)Oc2ccc(C(=O)OC)cc2)CC1	-8.2	2.5	0.2	-3.2	6.3	-20.2	/	/	/	/
CCc1ccc(NC(=O)c2ccc(F)c(S(=O)(=O)NCC3COc4ccccc4O3)c2)cc1 (configuration not stated)	14.0	5.6	7.5	-10.9	55.7*	35.6	24.1	30.0*	31.6	12.3
COc1ccc(NC(=O)c2cccnc2Nc2ccc(OC)cc2)cc1	-2.8	3.3	4.2	-3.8	0.0	-12.6	/	/	/	/
FC(F)(F)COc1ccc(-n2ccnc2)nn1	-0.3	0.2	1.5	-7.4	12.0	20.5	3.2	7.5	/	/
Cc1ccnc(NC(=O)c2oc3ccccc3c2C)c1	-9.5	-2.1	-1.2	-9.2	95.5*	50.6*	49.0*	-8.9	90.7*	14.9
COc1ccc(C(=O)NCC(=O)OCC(=O)N2CCc3ccccc32)cc1	-28.0	-2.7	-0.6	-8.6	13.9	-33.8	/	/	/	/
COc1ccc(NC(=O)c2cc([N+](=O)[O-])ccc2O)cc1	14.9	12.1	6.8	-15.7	70.5*	33.2	14.4	-0.5	26.5	6.7
COc1ccc(-c2csc(NC(=O)CS(=O)(=O)c3ccc(F)cc3)n2)cc1OC	14.1	4.6	0.8	-12.3	75.8*	27.8	14.9	-2.1	25.4	4.5
Cc1nc2cc(-c3ccccc3)nn2c(N)c1-c1ccccc1	-13.7	-2.5	0.2	-1.9	6.6	-9.0	/	/	/	/
CC(C)CN(C(=O)CN(C)CC(=O)Nc1ccccc1C#N)c1c(N)n(CC(C)C)c(=O)[nH]c1=O	-7.2	-0.1	1.7	-5.9	-2.8	-6.8	/	/	/	/
CCn1c(-c2ccccc2Cl)nn(CC(=O)Nc2cc(Cl)ccc2Cl)c1=S	-5.5	0.8	5.4	-12.1	53.8*	46.4*	7.6	-5.0	49.5	-6.4
CCCS(=O)(=O)N1CCN(c2cc3c(cc2[N+](=O)[O-])n(C)c(=O)n3C)CC1	2.3	3.1	5.1	-27.2	78.3*	-4.9	/	/	33.2	48.7*
CCn1c(SCc2nc(-c3ccccc3)no2)nnc1-c1cccs1	-24.6	2.4	4.1	-11.0	31.2	-7.5	/	/	/	/
O=C(Nc1cccc(Cl)c1)c1ccc(F)c(S(=O)(=O)NCc2cccs2)c1	-17.1	2.8	5.7	-10.0	84.6*	63.5*	30.7*	-4.7	77.8*	1.4
SMILES	CHO parental Ca	OXTR ag	V1R ag counter	OXTR potentiator	OX1R antag-1	OX1R antag-2	OX1R Fluo8 conf	CHO Ca counter	OX1R HTRF confirm	CHO-K1 HTRF cnt
CCOc1ccccc1N1CCN(C(=O)c2ccc(S(=O)(=O)Nc3ccccc3)cc2)CC1	2.7	5.8	10.1	-7.2	6.3	44.8*	41.0*	-7.3	/	/
Cc1ccc(N=C2NC(=O)/C(=C/c3cccn3C)S2)cc1C	-32.9	-1.6	-0.5	-12.7	78.8*	57.5*	62.0*	-16.4	86.8*	6.9
Fc1cccc(Nc2nc3ccccc3n3cnnc23)c1	0.4	-1.3	-0.2	-16.6	52.9*	36.4	37.3*	0.4	86.0*	6.1
O=[N+]([O-])c1cccc(N/N=C/c2cc([N+](=O)[O-])ccc2O)c1	3.8	4.1	4.1	-22.0	12.8	-1.1	/	/	/	/
CS(=O)(=O)c1ccc2nc(NC(=O)c3ccc(S(=O)(=O)NCC4CCCO4)cc3)sc2c1 (configuration not stated)	-2.4	1.6	0.2	2.1	9.5	-22.6	/	/	/	/
COc1ccccc1CNC(=O)CN(C)S(=O)(=O)c1ccc(F)cc1	-12.6	1.4	1.5	-6.0	19.3	-3.6	/	/	/	/
COCCNC(=O)C(c1ccc(F)cc1)N(Cc1ccco1)C(=O)CCC(=O)Nc1ccccn1 (configuration not stated)	-15.2	1.7	1.3	-1.2	40.4	-11.2	/	/	/	/
Cc1nn(C)c(C)c1N=Cc1c(O)ccc2ccccc12	-13.9	0.1	0.1	-6.4	83.1*	43.1*	1.2	-3.4	76.5*	10.6
CC1(C)CC2CC(C)(CN2C(=O)c2ccc([N+](=O)[O-])cc2[N+](=O)[O-])C1 (configuration not stated)	-16.0	-1.4	-1.5	-4.9	32.0	-16.1	/	/	/	/
Cc1ccc(NC(=O)COc2cccc(Oc3ccccc3)c2)cc1S(=O)(=O)N1CCOCC1	-5.2	1.8	3.3	-2.8	29.5*	45.4*	31.6*	-7.7	17.7	0.1

Screens: PubChem BioAssay, The Scripps Research Institute Molecular Screening Center
